mIAP block: mouse IAP inhibition; purified mouse IAP, CDP-Star luminescence, 30 min; inhibition, % at 10 µM; 0.2% of 330,000 active; AID 2806;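 active = inhibition of at least 40% at 10 µM in the primary screen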;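 also: plate controls were DMSO with enzyme for no effect and no enzyme wells for full effect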
mIAP activ: increases mouse intestinal alkaline phosphatase activity; 0.24% of 330,000 active; muIAP, CDP-Star luminescence, 30 min; active compounds read high; 1 = vehicle-only enzyme signal, 0 = enzyme-free wells; activation factor at 10 µM;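 active = activation factor of at least 2 at 20 µM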
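also added = chemiluminescent substrate CDP-Star | test system = mouse IAP enzyme | signal = chemiluminescence readout | compound = DMSO-dissolved test compounds | incubation = 30 min at room temperature | benchmarks = DMSO wells, no-enzyme wells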
bIAP activator: increases bovine intestinal alkaline phosphatase activity | AID 1016 | activation factor at 20 µM | 0.17% of 200,000 active | purified bovine IAP, CDP-star luminescence, 30 min; active compounds read high; fold of DMSO-control signal, blank-subtracted;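 active = activation factor of 2 or more at 20 µM, a signal rise over negative controls twice the positive control's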
hIAP block: blocks human intestinal alkaline phosphatase; purified IAP, CDP-Star luminescence, 30 min; inhibition, % at 10 µM; 0.12% of 330,000 active; P09923; AID 2544;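 active = inhibition reaching a set limit with compound at 10 µM in the primary screen, cut at about 35% in these data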;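 also: plate controls were DMSO wells with enzyme for no effect and no-enzyme buffer wells for full effect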
Target sequence (P09923 whole entry, looked up): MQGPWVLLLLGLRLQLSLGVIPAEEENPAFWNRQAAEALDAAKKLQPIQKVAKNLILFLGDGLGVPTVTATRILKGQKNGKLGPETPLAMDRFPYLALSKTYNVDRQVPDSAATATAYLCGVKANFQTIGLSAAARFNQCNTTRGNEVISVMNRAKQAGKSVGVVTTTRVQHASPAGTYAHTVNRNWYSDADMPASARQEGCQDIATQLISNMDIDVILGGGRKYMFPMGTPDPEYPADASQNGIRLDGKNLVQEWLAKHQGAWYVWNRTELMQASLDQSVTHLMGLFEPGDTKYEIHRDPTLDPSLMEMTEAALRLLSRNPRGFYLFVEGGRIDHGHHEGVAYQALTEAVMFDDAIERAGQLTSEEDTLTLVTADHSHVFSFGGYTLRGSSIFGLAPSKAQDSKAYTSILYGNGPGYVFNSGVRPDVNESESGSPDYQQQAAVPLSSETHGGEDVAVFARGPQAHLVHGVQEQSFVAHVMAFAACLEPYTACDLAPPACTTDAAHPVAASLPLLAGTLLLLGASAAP
hIAP act: human IAP activation; 0.16% of 330,000 active; P09923; activation factor at 10 µM; purified human IAP, CDP-Star luminescence, 30 min; active compounds read high; 1 = vehicle-only enzyme, 0 = enzyme-free background; AID 2524;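 active = activation factor of the enzyme at least 2-fold when tested at 20 µM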
bIAP inh: intestinal alkaline phosphatase (bovine) inhibition; purified bovine IAP, CDP-star luminescence, 30 min; inhibition, % at 20 µM; 190,000 tested, under 10 active; AID 1019;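 active = over 50% inhibition of intestinal alkaline phosphatase at 20 µM in the single-dose screen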
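Assay system: bovine IAP enzyme; medium: DEA buffer 100 mM, pH 9.8, with MgCl2 1.0 mM, ZnCl2 0.02 mM; doses: 20 µM single dose; incubation: enzyme reaction for 30 min at room temperature; detection: CDP-star luminescence signal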
mIAP inh confirm: mouse IAP inhibition confirmation; shares compounds with mIAP block; purified mouse IAP, CDP-Star luminescence, 30 min; inhibition, % at 10 µM; 4.7% of 11,000 active; AID 434971;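 active = inhibition of at least 40% at 10 µM in either of the two replicates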;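 also: plate controls were DMSO wells with enzyme for no effect and buffer wells lacking enzyme for full effect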
* hit, by the source's call; i = inactive; . = no result given. Most compounds without a hit are left out; they make up all but 0.72% or so of the library.

SMILES | mIAP block | mIAP activ | bIAP activator | hIAP block | hIAP act | bIAP inh | mIAP inh confirm
CC12CCC(=O)N1C(C(=O)NCCc1ccc(S(N)(=O)=O)cc1)CS2 (stereo unspecified) | 2 | 0.98 | . | 4 | 0.96 | . | .
C#CCOCCOCCOCCNc1nc(N2CCN(C(=O)CCCCCCCCCCNC(=O)Cn3cc(CCCCCN)nn3)CC2)nc(N2CCN(C(=O)CCCCCCCCCCNC(=O)[C@@H](CCSC)n3cc(CCO)nn3)CC2)n1 | -321 | 4.2* | . | -14 | 1.1 | . | -256
O=C(NCCCCc1ccccc1)Nc1cccc(F)c1 | -146 | 2.5* | . | -18 | 1.2 | . | -129
COCC(=O)N1CCC(Oc2ccc(C(=O)NC(C)c3nccs3)cc2)CC1 (stereo unspecified) | 4 | 0.96 | . | 9 | 0.91 | . | .
Nc1ccncc1N | 72* | 0.28 | . | -21 | 1.2 | . | 75*
CN1CCS/C1=C\C=C1/SC(=S)N(CC(=O)O)C1=O | . | . | 0.4 | . | . | . | .
CCC(C)NC(=O)C1CCN(C(=O)N(C)C)CC1 (stereo unspecified) | 10 | 0.9 | 0.9 | 0 | 1 | 12 | .
COc1ccc(NC(=O)CCN2CCN(S(=O)(=O)c3ccc(Br)cc3)CC2)cc1 | 4 | 0.96 | . | -15 | 1.1 | . | .
COc1ccc(C2CC(c3ccccc3C(F)(F)F)=NN2c2ccc(S(N)(=O)=O)cc2)cc1 (stereo unspecified) | -123 | 2.2* | . | . | . | . | -121
Cc1cccnc1Nc1nc(-c2ccc(O)c(O)c2)cs1 | 54* | 0.46 | 0.6 | 8 | 0.92 | 44 | 68*
O=C(COC(=O)c1ccc(Br)o1)Nc1ncc([N+](=O)[O-])s1 | 61* | 0.39 | . | 12 | 0.88 | . | 59*
CC(=O)NN1C(=O)/C(=C\c2ccc(Br)o2)SC1=S | 60* | 0.4 | 0.9 | 3 | 0.97 | 8 | 74*
COc1ccc(NC(=O)Nc2ccc3c(c2)C(=O)N([C@H](C)CO)C[C@H](C)[C@@H](CN(C)S(=O)(=O)c2cccs2)O3)cc1 | -175 | 2.7* | . | -4 | 1 | . | -110
COc1cccc(/C=C2/Oc3ccccc3N(CC(=O)NCC3CCCO3)C2=O)c1 (stereo unspecified) | 10 | 0.91 | . | -4 | 1 | . | .
O=C(N/N=C\c1ccc([N+](=O)[O-])o1)c1cncc(Br)c1 | 35 | 0.65 | . | 10 | 0.9 | . | .
O=C1S/C(=C\c2cccs2)C(=O)N1c1ccc(O)cc1 | 6 | 0.94 | . | -17 | 1.2 | . | .
COc1ccc(C)cc1NS(=O)(=O)c1ccc2c(c1)CCN2C(C)=O | -14 | 1.1 | . | -2 | 1 | . | .
O=C(N/N=C/c1cc(Cl)cc([N+](=O)[O-])c1O)c1ccc2c(c1)OCO2 | 60* | 0.4 | . | 20 | 0.8 | . | 68*
CCc1cc(Cn2nc(-c3ccccc3)cc2C(=O)NCc2cccc(C(F)(F)F)c2)on1 | -244 | 3.4* | . | 5 | 0.95 | . | -152
CC(C)(C)N(NC(=O)Nc1ccc(Cl)c(Cl)c1)C(=O)c1ccccc1 | i | 6.8* | 1 | -83 | 1.8 | -2 | -295
Cc1ccc(OCCC(=O)OCC(=O)NC2CCS(=O)(=O)C2)cc1 (stereo unspecified) | 5 | 0.95 | . | -7 | 1.1 | . | .
O=C(Nc1ccc(F)cc1)Nc1cc(OCC(F)(F)F)cc(OCC(F)(F)F)c1 | -356 | 4.6* | 0.7 | -34 | 1.3 | 29 | -111
CC(=O)c1sc(NC(=O)CN2C(=O)C3CCCCC3C2=O)nc1-c1ccccc1 (stereo unspecified) | 1 | 0.99 | . | 18 | 0.82 | . | .
Cc1ccc(Cl)c2c1=NC(=O)C=2c1[nH]c(=S)[nH]c1O | 46* | 0.54 | 0.1 | 24 | 0.76 | . | 52*
CCCN(CCC)C(=O)c1cn(C)c2ccc(S(=O)(=O)N3CCCC3)cc2c1=O | -1 | 1 | . | -8 | 1.1 | . | .
SMILES | mIAP block | mIAP activ | bIAP activator | hIAP block | hIAP act | bIAP inh | mIAP inh confirm
Cc1cc(OCC(=O)Nc2cccc(S(=O)(=O)N3CCCC3)c2)ccc1Cl | -42 | 1.4 | . | -8 | 1.1 | . | .
Cc1c(C(=O)N2CCOCC2)c(S(=O)(=O)N2CCN(c3ccc(Cl)cc3)CC2)c(C)n1C | -4 | 1 | . | -10 | 1.1 | . | .
O=C(CSc1nc2c(c(=O)n1-c1ccccc1)SCC2)N1CCN(c2ccccc2)CC1 | -2 | 1 | 1 | 8 | 0.92 | 2 | .
Cc1nn(C(=O)c2cccc([N+](=O)[O-])c2)c(C)c1Cl | 12 | 0.89 | . | 13 | 0.87 | . | .
Cc1ccc(NC2c3ncccc3C(=O)N2Cc2ccco2)c(C)c1 (stereo unspecified) | 3 | 0.97 | 1 | -16 | 1.2 | -4 | .
COc1cccc(NC(=O)C2CCN(Cc3cnn(-c4ccccc4)c3-n3cccc3)CC2)c1 | -180 | 2.8* | 4* | 0 | 1 | -299 | -101
O=C(O)c1ccc(CSc2n[nH]c(-c3ccco3)n2)cc1 | 58* | 0.42 | 0.9 | -5 | 1.1 | 12 | 86*
